experiment: Toxicity liver stage against HepG2, at 10uM; format: cell-based; design: test concentration 10 uM, cell line HepG2-A16-CD81EGFP; details: human, HepG2-A16-CD81EGFP cells; read-out: INHIBITION
Summary of the method: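 Uninfected HepG2-A16-CD81EGFP cells, 3 × 10^3 per well, 1536-well, plated on prespotted compound at 10 μM final, parasite-free screening media added to match infected plates; puromycin 10 μM positive, DMSO 0.5% negative; run in parallel with 48 h PbLuc assay at 37 °C, 5% CO2; viability by CellTiter-Glo luminescence, normalized to controls.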

Row | Structure (SMILES) | cytotoxicity at 10 µM [%]
1 | c1cncc(CNCCc2cccs2)c1 | -5.68
2 | COc1ccc(C[C@H]2CN(C(=O)c3cc(C)no3)CC[C@H]2OC)cc1 | 6
3 | O=C(Nc1cnccn1)[C@@H]1COC[C@H]2CN(c3ncc(F)cn3)C[C@H]21 | -11.7
4 | CN(Cc1ccncc1)C1CCC[C@@H]2CN(c3ncccn3)C[C@H]12 (some centres undefined) | -3.21
5 | O=C([C@@H]1CC[C@@H]2[C@@H](CCN2Cc2ccncc2)O1)N1CCCCO1 | -3.75
6 | Cc1ccc(N2CCCC3(COCCN(c4cnccn4)C3)C2)nn1 (centres undefined) | -139
7 | COCCC(=O)N1CCC2(CCCN2Cc2ccccc2)C1 (centres undefined) | 10.4
8 | CC(C)OCCCNC(=O)CC1(Cn2cnnn2)CCCCC1 | 9.18
9 | COc1ccc(Cl)cc1CNCCCn1ccnc1 | 8.32
10 | COCCNC(=O)C1CCCN(c2ccc3nncn3n2)C1 (centres undefined) | -0.302
11 | O=c1[nH]c2c(c(=O)n1C1CCCCC1)CCC2Nc1ccccc1 (centres undefined) | 0.795
12 | Cc1nc(N2CCCC2)nc2c1CCN(C(=O)CC1CC1)CC2 | -9.6
13 | Cn1nc(C(=O)NC2CCCC2)cc1NC(=O)C1CC1 | 0.754
14 | CC1CCCN(C(=O)c2ccc(-c3ccco3)o2)C1 (centres undefined) | 4.23
15 | Cc1nn(C)c(C)c1-c1cnc(CC2CCNC2)cn1 (centres undefined) | -8.41
16 | Cc1sc2c(C3CCCN(S(C)(=O)=O)C3)nc(C)n2c1C (centres undefined) | -33
17 | c1cncc(CN2CCCC(c3nnc(-c4cnccn4)o3)C2)c1 (centres undefined) | -7.36
18 | O=C(c1cc(C2CCCCN2C(=O)C2CCC2)n[nH]1)N1CCOCC1 (centres undefined) | -14
19 | COCC(=O)N1CCC(c2n[nH]c3nccnc23)CC1 | -8.38
20 | O=C(CCNc1ccc(Br)cn1)NCc1ccncc1 | -0.222
21 | Cc1c(C(=O)N(C)CC(F)(F)F)nnn1-c1ccccc1Cl | -1.58
22 | CC(NS(=O)(=O)N(C)C)c1cccc(-n2cccn2)c1 (centres undefined) | -1.46
23 | COc1ccccc1CCNC(=O)NCC(=O)Nc1cccnc1 | -15.2

Row | Structure (SMILES) | cytotoxicity at 10 µM [%]
24 | O=C(NCC(O)c1cccc(F)c1)c1sccc1OC(F)F (centres undefined) | 0.547
25 | CC(C)Cn1cnc(S(=O)(=O)Nc2cccnc2-n2cccn2)c1 | -1.75
26 | CNC(=O)CN1CCC(CN(C)Cc2ccncc2Cl)CC1 | -2.87
27 | NC(=O)c1cn(CC2CCC2)c(C2CC2)n1 | 12.8
28 | CCc1noc(C(C)N2CCC(NS(=O)(=O)c3ccccc3)CC2)n1 (centres undefined) | 7.87
29 | NC(=O)C(NCc1ccc(Cl)s1)c1ccccc1 (centres undefined) | 2.8
30 | N#CCCN(CC1CC1)S(=O)(=O)c1cccc(Cl)c1 | 9.09
31 | Cc1ccc(-c2cc(CNC(=O)NC3CCCCNC3=O)on2)cc1 (centres undefined) | -145
32 | Cc1cc(CN(C2CC2)C(C)C(C)C)on1 (centres undefined) | -0.212
33 | Cc1cc(Cn2cc(C#N)c(=O)c3ccccc32)on1 | 8.83
34 | CCOc1ccc2cc(C(=O)NCCNc3ccc(C)nn3)[nH]c2c1 | 1.64
35 | O=C(NC1CCS(=O)(=O)c2ccccc21)c1sccc1C1CC1 (centres undefined) | 3.63
36 | CCOc1cc(F)ccc1NC(=O)N(C(C)CS(C)(=O)=O)C1CC1 (centres undefined) | 4.11
37 | Cc1ccc(S(=O)(=O)N2CC(C)Oc3ncccc32)c(F)c1 (centres undefined) | 3.43
38 | CC1CCN(C(=O)c2ccc(N(C)Cc3cnn(C)c3)nc2)CC1 | -13.8
39 | CS(=O)(=O)NC1CCN(C(=O)c2ccc(F)cc2)CC1 | 2.3
40 | O=C(CCc1ccccc1)N1CCN(C(=O)c2ccc[nH]2)CC1 | -5.04
41 | CN(CCC(=O)NC1CC1)Cc1ccc(Cl)s1 | 7.83
42 | COc1ccc(NC(=O)NC(C)c2nc[nH]n2)cc1Cl (centres undefined) | 0.0264
43 | CCSc1cc(C(=O)NCCNC(=O)N(C)C)ccn1 | -3.63
44 | Cc1cc(NC(=O)C(c2cccc(F)c2)N2CCOCC2)sn1 (centres undefined) | -3.98
45 | CN(Cc1cnn(C)c1)C(=O)NCC1CCS(=O)(=O)C1 (centres undefined) | 10.3
46 | Cc1n[nH]c(C2CN(C(=O)CCCn3cccn3)CCO2)n1 (centres undefined) | -0.138

Row | Structure (SMILES) | cytotoxicity at 10 µM [%]
47 | N#CC1(C(=O)NCc2ccc(F)cc2)CCCC1 | 7.57
48 | COc1ccnc(NC(=O)c2cnccn2)c1 | 7.97
49 | COCCN1CC(C(=O)Nc2ccc3c(c2)CCC(=O)N3C)CC1=O (centres undefined) | 6.18
50 | CN(Cc1nc2ccsc2c(=O)[nH]1)CC1CCCCC1 | -1.05
51 | CCC1CN(CC(=O)NCCOC)CCO1 (centres undefined) | -12.9
52 | CCN(CC)C(=O)c1ccc(CNc2ncc(C#N)cc2Cl)cc1 | 5.87
53 | CC(C)(CCS(C)(=O)=O)CNC(=O)NC1CCCC1(C)C (centres undefined) | 6.7
54 | Fc1ccc(-c2cnc(CNC3CCc4ncnn4C3)o2)cc1 (centres undefined) | -0.174
55 | CC(C)CCNc1nnc(C(C)C)s1 | -10.6
56 | CN(C)S(=O)(=O)NCC1CCN(Cc2ccccc2F)CC1 | -0.768
57 | CN(C)C1(CNC(=O)Cc2ccc(F)cc2)CCOCC1 | 6.03
58 | O=C(NCCc1nncn1C1CC1)c1cc2ccccn2c1 | -1.87
59 | CN(CC(=O)NC(C)(C#N)C1CC1)Cc1nc2ccccc2n1C (centres undefined) | -3.72
60 | Cc1ccc2nc(NCCN3CCOCC3)n(C)c(=O)c2c1 | 9.26
61 | COc1ccc(F)c(NCc2ccc(C(=O)N(C)C)[nH]2)c1 | 7.31
62 | Cc1ccc(NC(=O)NC(C)C(=O)N2CCS(=O)(=O)CC2)cc1 (centres undefined) | -5.1
63 | Cc1n[nH]c(C2CN(CC(=O)NCCc3ccsc3)CCO2)n1 (centres undefined) | -0.524
64 | Cc1cc(C)c2[nH]c(C(=O)NCCN3CCCC3=O)c(C)c2c1 | 2.49
65 | CC(C)c1nccc(-c2nccn2CCN(C)S(C)(=O)=O)n1 | 7.53
66 | Cc1ccsc1[C@@H]1CCN(C(=O)Cc2ccc(O)cc2)C[C@H]1O | -2.59
67 | CCCc1nc(CN(CC)Cc2ccc(S(C)(=O)=O)cc2)no1 | -16.9
68 | CCC(C)N(Cc1ccsc1)C(=O)c1ccc2[nH]nnc2c1 (centres undefined) | 13.3
69 | Cn1c(Cn2ccnc2)nnc1C1CCN(C(=O)c2ccncc2)CC1 | -106

Row | Structure (SMILES) | cytotoxicity at 10 µM [%]
70 | CCc1ccccc1CN1CCN(Cc2ncc[nH]2)[C@H]2CS(=O)(=O)C[C@H]21 | 2.03
71 | CC1=C(C(=O)NCCc2n[nH]c3c2CCCC3)C(C)NC(=O)N1 (centres undefined) | -3.51
72 | CN(C)CC1(O)CCCN(C(=O)Cn2nc3ccccc3n2)CC1 (centres undefined) | -8.14
73 | CCN(C(=O)c1c(Cl)cnn1CC)C(C)C(N)=O (centres undefined) | -16.1
74 | CCCc1nc(C(=O)NCc2cccnc2-n2cncn2)cs1 | -148
75 | c1cncc(NCCNC2CCSCC2)c1 | -0.307
76 | CCc1nn(C)c(Cl)c1CN(CC)Cc1cnn(CC)c1 | 4.36
77 | CN1CCN(S(=O)(=O)NCC2COc3ccccc3C2)CC1 (centres undefined) | -3.33
78 | CCCn1ncnc1C(C)NC(=O)C1CCN(C(C)C)CC1 (centres undefined) | -139
79 | O=C(NCCSc1cnn[nH]1)c1c[nH]nc1C1CCCCC1 | -5.03
80 | Cc1nc(CCCN2CCOCC2)n(Cc2ccc(F)cc2)n1 | 1.69
81 | CCOc1ccccc1CN(C)C(=O)CN1C(=O)OC[C@@H]1C(C)C | -2.24
82 | CC[C@H]1CN(C(=O)CCn2c(C)cccc2=O)CC[C@@]1(C)O | 8.51
83 | O=C(CCCc1ccc(F)cc1)N1C[C@@H](CN2CCOCC2)[C@@H](CO)C1 | -11.8
84 | O=C(O)c1cc(-c2cccnc2)cc(S(=O)(=O)N2CCCCCC2)c1 | -2.88
85 | COCc1ccc(CNc2cncc(-n3cccn3)n2)cc1 | 6
86 | Cc1nc(CN2CCCC(N(C)CC3CCCC3)C2)no1 (centres undefined) | -7.3
87 | COc1ccc(Cl)cc1C(=O)NCCNc1cnccn1 | -8.35
88 | COc1ncccc1CNC(=O)c1cc(Cl)ccn1 | -7.51
89 | CC(Cc1ccco1)NC(=O)Nc1ccc(N(C)C)nc1 (centres undefined) | -7.22
90 | Cc1nc(C)n(CC2CCCN2CCc2ccncc2)n1 (centres undefined) | -7.3
91 | CCOCCN1CCN(Cc2csc(-c3cnn(C)c3)n2)CC1 | -4.95
92 | COCCOc1ccc(NC(=O)C2CC(=O)N(C(C)C)C2)cn1 (centres undefined) | -17.6

Row | Structure (SMILES) | cytotoxicity at 10 µM [%]
93 | CCC(O)CN1CCN(C(=O)c2cccn2Cc2ccncc2)CC1 (centres undefined) | -13
94 | Cc1nc(CN(C)C2CCCN(c3cccnn3)C2)oc1C (centres undefined) | -12.4
95 | OCC1CCCN1c1cc(NCc2cccc3cccnc23)ncn1 (centres undefined) | -15.6
96 | CC(C)CCc1nc(CNCC2CN(C)CCO2)cs1 (centres undefined) | -15.2
97 | CC(C)c1n[nH]c(C2CN(CCc3cccs3)CCO2)n1 (centres undefined) | -4.57
98 | Cc1ccc(C(=O)NC2CCN(C(=O)Nc3ccccn3)CC2)s1 | -4.54
99 | CCCN1CCN(C(=O)Cc2nc(-c3ccco3)oc2C)CC1 | -6.14
100 | NC(=O)C1CN(C(=O)Nc2ccccc2N2CCCCCC2)CCO1 (centres undefined) | -6.31
101 | CCc1nnc(CN2CCN(C(=O)c3cc4ccccc4[nH]3)CC2)o1 | -0.385
102 | Cc1ccc(CN[C@@H]2COC[C@H]2Cc2cc(C)no2)cc1 | -23.2
103 | CC(C)N(C)Cc1cnc2n1CCN(Cc1cccc(F)c1)C2 | -2.92
104 | COCCNC(=O)c1cc(-c2cc[nH]n2)n2ccccc12 | 10.4
105 | O=C1CC2(CCN(Cc3ccccn3)C2)CN1c1cccnc1 (centres undefined) | -8.75
106 | COc1ccc(C(NCc2ccc(C#N)cc2)C2CC2)cc1 (centres undefined) | 7.18
107 | CCn1nnc2c1C(COCCN(C)C)CN(Cc1ccc(C)s1)C2 (centres undefined) | 4.44
108 | CN(C)C1CC2(CCN(C(=O)c3csnn3)CC2)c2ccccc21 (centres undefined) | -138
109 | NC(C(=O)N1CCSc2ccccc2C1)c1ccccc1 (centres undefined) | 4.59
110 | c1csc(CN2Cc3nccn3CC(Cn3cncn3)C2)c1 (centres undefined) | -136
111 | Cc1cnc(N2CCc3c(cnc(C)c3C(=O)O)C2)nc1 | 8.1
112 | O=C1CCC2(CCN(Cc3ccc(F)cc3)CC2)N1CCN1CCCC1 | -4.72
113 | CCc1nccn1CC(=O)N1C[C@@H]2CC[C@H]1CN(c1ncccn1)C2 | -7.9
114 | Cc1ccoc1C1=NNC(=CN2CCn3c(C)nnc3C2)O1 | -16.4

— ChEMBL document CHEMBL4513216, “Probing the Open Global Health Chemical Diversity Library for Multistage-Active Starting Points for Next-Generation Antimalarials” (ACS Infect Dis, 2020)
